Results: article PMC4755333 (Journal of medicinal chemistry, 2011)
Like-named read-outs stand apart in the source and are kept apart here.

Key:
[1] = Aqueous solubility, Multiscreen solubility filter plate with LC-MS/MS; format: physicochemical; details: for solubility compared with compound 1: Figure 3
[2] = test system: WM-164; experiment: SRB cytotoxicity assay, WM-164 melanoma cells; format: cell-based, human; details: read-out: IC50 ± SEM, WM-164, 96 h treatment
[3] = test system: B16-F1; experiment: SRB cytotoxicity assay, B16-F1 mouse melanoma cells; format: cell-based; details: read-out: IC50 ± SEM, B16-F1, 96 h treatment
[4] = test system: LNCaP; experiment: SRB cytotoxicity assay, LNCaP prostate cancer cells; format: cell-based, human; details: read-out: IC50 ± SEM, LNCaP
[5] = test system: A375; experiment: SRB cytotoxicity assay, A375 melanoma cells; format: cell-based, human; details: read-out: IC50 ± SEM, A375, 96 h treatment
[6] = test system: DU 145; experiment: SRB cytotoxicity assay, DU 145 prostate cancer cells; format: cell-based, human; details: read-out: IC50 ± SEM, DU 145
[7] = test system: PPC-1; experiment: SRB cytotoxicity assay, PPC-1 prostate cancer cells; format: cell-based, human; details: read-out: IC50 ± SEM, PPC-1
[8] = test system: PC-3; experiment: SRB cytotoxicity assay, PC-3 prostate cancer cells; format: cell-based, human; details: read-out: IC50 ± SEM, PC-3
[9] = test system: cancer cell lines; format: cell-based; details: for antiproliferative activity: text summary of Tables 1–3; for IC50: read-out: activity/potency range across cancer cell lines; for activity relative to 47: IC50 values of Table 4
[10] = test system: Bovine brain tubulin; experiment: In vitro tubulin polymerization assay; format: biochemical; details: 5 µM compound, 20 min incubation
Outline: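 Bovine brain tubulin (0.4 mg, >97% pure) combined with test compound in general tubulin buffer (80 mM PIPES, 2.0 mM MgCl₂, 0.5 mM EGTA, 1 mM GTP, pH 6.9) at 37 °C. Polymerization tracked as A340 read every 1 min over 20 min. Inhibition expressed against vehicle.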

[11] = Rat pharmacokinetic study; format: in vivo, Sprague–Dawley rats; details: 10 mg/kg

For `COc1cc(C(=O)c2csc(-c3ccc(CN)cc3)n2)cc(OC)c1OC.Cl` [Compound 39, (2-(4-(Aminomethyl)phenyl)thiazol-4-yl)(3,4,5-trimethoxyphenyl)-methanone Hydrochloride], which “increase in solubility compared with compound 1” value ([1]; PBS, HCl salt) is on record?
The value was “over 35 fold”.

What about the solubility at […] ([1]; phosphate buffered saline (PBS) buffer, pH 7.4) of the same compound?
Its solubility at […] is at least 35 µg/mL.

What does the source list for “N-(3,4,5-Trimethoxyphenyl)biphenyl-3-sulfinamide [Compound 26]”?
IC50 [2]: > 10 µM; IC50 [3]: > 10 µM; IC50 ([4]; SRB assay, 96 h treatment): > 10 µM; IC50 [5]: > 10 µM; IC50 ([6]; SRB assay, 96 h treatment): > 10 µM; IC50 ([7]; SRB assay, 96 h treatment): > 10 µM; IC50 ([8]; SRB assay, 96 h treatment): > 10 µM

Which “antiproliferative activity” value [9] does the source give for `COc1cc(C(=O)c2cccc(-c3ccccc3)c2)cc(OC)c1OC` [Compound 9a, Biphenyl-3-yl(3,4,5-trimethoxyphenyl)methanone] here?
Its value is “hundreds of nanomolar range”.

For `COc1cc(C(=O)c2csc(-c3ccc(CN(C)C)cc3)n2)cc(OC)c1OC.Cl` [Compound 42, (2-(4-((Dimethylamino)methyl)phenyl)thiazol-4-yl)(3,4,5-trimeth-oxyphenyl)methanone Hydrochloride], which “antiproliferative activity” value [9] is on record?
The value was “abrogated activity”.

Which IC50 [9] does the source give for `COc1cc(/C(=N\C#N)c2csc(-c3ccccc3)n2)cc(OC)c1OC` [Compound 16, N-((2-Phenylthiazol-4-yl)(3,4,5-trimethoxyphenyl)methylene)cyanamide] here?
Its IC50 is 0.02 to 0.06 µM.

What does the source list for `COc1cc(C(=O)c2csc(Nc3ccc(C)cc3)n2)cc(OC)c1OC.Cl` [Compound 46b, (2-(p-Tolylamino)thiazol-4-yl)(3,4,5-trimethoxyphenyl)methanone Hydrochloride Salt]?
activity relative to 47 [9]: over 20 fold; IC50 [9]: 0.035 to 0.065 µM

With `COc1cc(C(=O)c2csc(-c3ccccc3)n2)cc(OC)c1OC` [Compound 1] as the compound, how does the IC50 ([7]; Homo sapiens, PPC-1, 96 h) read?
The IC50 was 0.043 ± 0.005 µM.

What about the IC50 ([8]; Homo sapiens, PC-3, 96 h) of the same compound?
Its IC50 is 0.021 ± 0.001 µM.

Which “antiproliferative activity” value [9] does the source give for `COc1cc(C(=O)c2cc(-c3ccccc3)n[nH]2)cc(OC)c1OC` [Compound 9f, (3-Phenyl-1H–pyrazol-5-yl)(3,4,5-trimethoxyphenyl)methanone] here?
Its value is “hundreds of nanomolar range”.

With “(E)-2-Phenyl-4-(3,4,5-trimethoxystyryl)thiazole [Compound 21]” as the compound, how does the IC50 [2] read?
The IC50 was 30.8 ± 12 µM.

What about the IC50 [3] of the same compound?
The IC50 was 32.8 ± 13 µM.

And the IC50 ([4]; SRB assay, 96 h treatment)?
Its IC50 is over 10 µM.

What about the IC50 [5] of the same compound?
The IC50 was over 100 µM.

What about the IC50 ([6]; SRB assay, 96 h treatment) of the same compound?
Its IC50 is over 10 µM.

What about the IC50 ([7]; SRB assay, 96 h treatment) of the same compound?
Its IC50 is over 10 µM.

What about the IC50 ([8]; SRB assay, 96 h treatment) of the same compound?
Its IC50 is over 10 µM.

What about the “antiproliferative activity” value [9] of the same compound?
Its value is “lost activity”.

Which IC50 [2] does the source give for “3-(3,4,5-Trimethoxyphenylsulfonyl)biphenyl [Compound 24]” here?
The IC50 was over 10 µM.

And the IC50 [3]?
The IC50 was over 10 µM.

What about the IC50 ([4]; SRB assay, 96 h treatment) of the same compound?
Its IC50 is over 10 µM.

What about the IC50 [5] of the same compound?
The IC50 was over 10 µM.

What about the IC50 ([6]; SRB assay, 96 h treatment) of the same compound?
Its IC50 is over 10 µM.

What about the IC50 ([7]; SRB assay, 96 h treatment) of the same compound?
Its IC50 is over 10 µM.

And the IC50 ([8]; SRB assay, 96 h treatment)?
Its IC50 is over 10 µM.

With `COc1cc(C(=O)c2csc(-c3ccc4[nH]ccc4c3)n2)cc(OC)c1OC` [Compound 36, (2-(1H–Indol-5-yl)thiazol-4-yl)(3,4,5-trimethoxyphenyl)methanone] as the compound, how does the “inhibition of tubulin polymerization as compared to vehicle” value [10] read?
The value was 69%.

Which “antiproliferative activity” value [9] does the source give for `CNCc1ccc(-c2nc(C(=O)c3cc(OC)c(OC)c(OC)c3)cs2)cc1.Cl` [Compound 40, (2-(4-((Methylamino)methyl)phenyl)thiazol-4-yl)(3,4,5-trimeth-oxyphenyl)methanone Hydrochloride] here?
Its value is “abrogated activity”.

Which results are given for `COc1cc(C(=O)c2csc(Nc3ccc(F)cc3)n2)cc(OC)c1OC` [Compound 45c, (2-(p-Fluorophenylamino)thiazol-4-yl)(3,4,5-trimethoxyphenyl)-methanone]?
solubility compared with compound 1 ([1]; PBS): improved solubility; IC50 [9]: 0.035 to 0.065 µM

With `COc1cc(/C(=N\N)c2csc(-c3ccccc3)n2)cc(OC)c1OC` [Compound 14b, (E)-4-(Hydrazono(3,4,5-trimethoxyphenyl)methyl)-2-phenylthiazole] as the compound, how does the IC50 ([6]; Homo sapiens, DU-145, 96 h) read?
Its IC50 is 1.21 µM.

What does the source list for `COc1cc(C(=O)c2csc(Nc3ccccc3)n2)cc(OC)c1OC` [Compound 45a, (2-(Phenylamino)thiazol-4-yl)(3,4,5-trimethoxyphenyl)methanone]?
solubility compared with compound 1 ([1]; PBS): improved solubility; activity relative to 47 [9]: over 20 fold; IC50 [9]: 0.035 to 0.065 µM

Which IC50 ([4]; Homo sapiens, LNCaP, 96 h) does the source give for `CO/N=C(\c1cc(OC)c(OC)c(OC)c1)c1csc(-c2ccccc2)n1` [Compound 13d, (E)-(2-Phenylthiazol-4-yl)(3,4,5-trimethoxyphenyl)methanone O-Methyl Oxime] here?
The IC50 was over 10 µM.

What about the IC50 ([8]; Homo sapiens, PC-3, 96 h) of the same compound?
The IC50 was over 10 µM.

For `COc1cc(/C(=N/O)c2csc(-c3ccccc3)n2)cc(OC)c1OC` [Compound 13a, (Z)-(2-Phenylthiazol-4-yl)(3,4,5-trimethoxyphenyl)methanoneOxime], which “activity of syn-isomer relative to anti isomer 13b” value ([9]; 13a vs 13b) is on record?
Its value is 10 fold.

For `CO/N=C(/c1cc(OC)c(OC)c(OC)c1)c1csc(-c2ccccc2)n1` [Compound 13c, (Z)-(2-Phenylthiazol-4-yl)(3,4,5-trimethoxyphenyl)methanone O-Methyl Oxime], which IC50 ([7]; Homo sapiens, PPC-1, 96 h) is on record?
Its IC50 is over 10 µM.

Which “antiproliferative activity” value [9] does the source give for `COc1cc(C(=O)c2coc(-c3ccccc3)n2)cc(OC)c1OC` [Compound 6, (2R)-(2-Phenyl-oxazol-4-yl)-(3,4,5-trimethoxy-phenyl)-methanone] here?
Its value is “hundreds of nanomolar range”.

For “Biphenyl-3-yl(3,4,5-trimethoxyphenyl)sulfane [Compound 23]”, which IC50 [2] is on record?
Its IC50 is 2 ± 1.2 µM.

And the IC50 [3]?
The IC50 was 2.4 ± 0.9 µM.

What about the IC50 ([4]; SRB assay, 96 h treatment) of the same compound?
The IC50 was 2.3 ± 0.2 µM.

What about the IC50 [5] of the same compound?
Its IC50 is 1.6 ± 0.4 µM.

And the IC50 ([6]; SRB assay, 96 h treatment)?
Its IC50 is over 10 µM.

What about the IC50 ([7]; SRB assay, 96 h treatment) of the same compound?
The IC50 was 2.3 ± 0.1 µM.

And the IC50 ([8]; SRB assay, 96 h treatment)?
The IC50 was over 10 µM.

With `COc1cc(C(=O)N2CCC(c3ccccc3)CC2)cc(OC)c1OC` [Compound 9i, (4-Phenylpiperidin-1-yl)(3,4,5-trimethoxyphenyl)methanone] as the compound, how does the “antiproliferative activity” value [9] read?
The value was “totally abolished activity”.

For `COc1cc(C(=O)C2COC(c3ccccc3)=N2)cc(OC)c1OC` (stereo in doubt) [Compound 5, (2R)-(2-Phenyl-4,5-dihydro-oxazol-4-yl)-(3,4,5-trimethoxy-phenyl)-methanone], which “antiproliferative activity” value [9] is on record?
The value was “hundreds of nanomolar range”.

With `COc1cc(C(=O)c2csc(Nc3ccc(F)cc3)n2)cc(OC)c1OC.Cl` [Compound 46c, (2-(p-Fluorophenylamino)thiazol-4-yl)(3,4,5-trimethoxyphenyl)-methanone Hydrochloride Salt] as the compound, how does the “increased exposure (AUC) by the oral route as compared to 1” value [11] read?
The value was “more than 4.3 fold”.

With “(Z)-2-Phenyl-4-(3,4,5-trimethoxystyryl)thiazole [Compound 20]” as the compound, how does the IC50 [2] read?
The IC50 was 10.6 ± 5.8 µM.

And the IC50 [3]?
The IC50 was 11 ± 2.8 µM.

What about the IC50 ([4]; SRB assay, 96 h treatment) of the same compound?
Its IC50 is over 10 µM.

And the IC50 [5]?
Its IC50 is 46.5 ± 23.3 µM.

And the IC50 ([6]; SRB assay, 96 h treatment)?
The IC50 was over 10 µM.

And the IC50 ([7]; SRB assay, 96 h treatment)?
Its IC50 is over 10 µM.

What about the IC50 ([8]; SRB assay, 96 h treatment) of the same compound?
Its IC50 is over 10 µM.

What about the “antiproliferative activity” value [9] of the same compound?
The value was “lost activity”.

Which results are given for “3-(3,4,5-Trimethoxyphenylsulfinyl)biphenyl [Compound 25]”?
IC50 [2]: > 10 µM; IC50 [3]: > 10 µM; IC50 ([4]; SRB assay, 96 h treatment): > 10 µM; IC50 [5]: > 10 µM; IC50 ([6]; SRB assay, 96 h treatment): > 10 µM; IC50 ([7]; SRB assay, 96 h treatment): > 10 µM; IC50 ([8]; SRB assay, 96 h treatment): > 10 µM
